From ChEMBL document CHEMBL3862037 (J Med Chem, 2016)

How the values were obtained:
[1] = species on record: Rattus norvegicus; experiment: Selectivity index, ratio of Ki for SERT in Sprague-Dawley rat brain stem membranes to Ki for DAT in Sprague-Dawley rat brain membranes; format: cell membranes
[2] = Displacement of [3H]nisoxetine from NET in Sprague-Dawley rat frontal cortex membranes incubated for 180 mins by radioligand binding assay; parameters: species or system Membrane
[3] = molecular target: Sodium-dependent dopamine transporter (Rattus norvegicus, UniProt P23977); experiment: Displacement of [3H]WIN35,428 from DAT in Sprague-Dawley rat brain membranes incubated for 120 mins by radioligand binding assay; format: cell membranes, Membrane
Sodium-dependent dopamine transporter, sequence (P23977 whole entry): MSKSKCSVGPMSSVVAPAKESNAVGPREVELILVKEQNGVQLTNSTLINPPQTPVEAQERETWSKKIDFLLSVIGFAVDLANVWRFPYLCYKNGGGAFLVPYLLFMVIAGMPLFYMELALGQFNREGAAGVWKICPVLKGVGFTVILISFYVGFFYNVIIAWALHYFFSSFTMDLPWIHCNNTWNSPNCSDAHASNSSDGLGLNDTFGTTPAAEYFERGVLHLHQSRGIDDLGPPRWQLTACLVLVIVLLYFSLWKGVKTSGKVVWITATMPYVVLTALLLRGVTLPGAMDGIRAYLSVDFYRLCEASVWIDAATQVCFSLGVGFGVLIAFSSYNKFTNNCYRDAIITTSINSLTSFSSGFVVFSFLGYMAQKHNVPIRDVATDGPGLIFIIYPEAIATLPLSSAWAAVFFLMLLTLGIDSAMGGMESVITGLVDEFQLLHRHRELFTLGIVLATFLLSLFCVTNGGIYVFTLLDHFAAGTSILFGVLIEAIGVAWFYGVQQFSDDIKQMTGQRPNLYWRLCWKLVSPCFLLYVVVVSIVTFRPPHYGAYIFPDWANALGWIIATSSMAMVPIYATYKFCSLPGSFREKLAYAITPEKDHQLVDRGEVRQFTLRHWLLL

[4] = species on record: Rattus norvegicus; experiment: Selectivity index, ratio of Ki for NET in Sprague-Dawley rat frontal cortex membranes to Ki for DAT in Sprague-Dawley rat brain membranes; format: cell membranes
[5] = Stability in mouse liver microsomes assessed as compound degradation at 10 uM in presence of NADPH regenerating system measured < 30 mins mins by LC/MS/MS method; format: ADME; details: 0.5 h
Summary of the method: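 Mouse liver microsomes (0.5 mg/mL) in 100 mM potassium phosphate pH 7.4 with NADPH regenerating system. Compound at 10 µM final; testosterone as positive control. Parent compound loss followed over time by LC/MS/MS on a C18 column with formic acid/acetonitrile gradient.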

[6] = molecular target: Sodium-dependent serotonin transporter (Rattus norvegicus, UniProt P31652); experiment: Displacement of [3H]citalopram from SERT in Sprague-Dawley rat brain stem membranes incubated for 60 mins by radioligand binding assay; format: tissue-based
Sodium-dependent serotonin transporter, sequence (P31652 whole entry): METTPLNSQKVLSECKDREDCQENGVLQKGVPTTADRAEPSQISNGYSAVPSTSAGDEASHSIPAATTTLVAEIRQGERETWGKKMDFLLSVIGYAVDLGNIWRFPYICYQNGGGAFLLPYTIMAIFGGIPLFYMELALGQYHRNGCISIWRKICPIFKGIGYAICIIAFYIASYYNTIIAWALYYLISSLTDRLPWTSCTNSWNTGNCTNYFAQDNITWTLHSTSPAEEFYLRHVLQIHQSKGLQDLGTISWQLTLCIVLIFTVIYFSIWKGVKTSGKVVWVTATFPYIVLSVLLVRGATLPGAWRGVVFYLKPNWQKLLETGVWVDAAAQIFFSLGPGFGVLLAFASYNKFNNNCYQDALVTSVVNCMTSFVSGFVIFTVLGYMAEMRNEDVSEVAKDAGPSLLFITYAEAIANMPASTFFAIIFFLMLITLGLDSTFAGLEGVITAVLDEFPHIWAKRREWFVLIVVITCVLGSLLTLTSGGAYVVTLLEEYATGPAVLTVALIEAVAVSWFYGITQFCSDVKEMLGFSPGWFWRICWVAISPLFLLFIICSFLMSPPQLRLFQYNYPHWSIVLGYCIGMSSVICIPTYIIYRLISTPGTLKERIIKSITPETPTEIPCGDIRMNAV

[7] = Induction of locomotor activity in C57BL/6J mouse assessed as increase in traveled distance every 10 mins at 10 mg/kg, ip; format: organism-based; details: in vivo
[8] = molecular target: D(2) dopamine receptor (Homo sapiens, UniProt P14416); experiment: Displacement of [3H]N-methylspiperone from human D2R expressed in HEK293 cell membranes incubated for 1 hr by radioligand binding assay
D(2) dopamine receptor, sequence (P14416 whole entry): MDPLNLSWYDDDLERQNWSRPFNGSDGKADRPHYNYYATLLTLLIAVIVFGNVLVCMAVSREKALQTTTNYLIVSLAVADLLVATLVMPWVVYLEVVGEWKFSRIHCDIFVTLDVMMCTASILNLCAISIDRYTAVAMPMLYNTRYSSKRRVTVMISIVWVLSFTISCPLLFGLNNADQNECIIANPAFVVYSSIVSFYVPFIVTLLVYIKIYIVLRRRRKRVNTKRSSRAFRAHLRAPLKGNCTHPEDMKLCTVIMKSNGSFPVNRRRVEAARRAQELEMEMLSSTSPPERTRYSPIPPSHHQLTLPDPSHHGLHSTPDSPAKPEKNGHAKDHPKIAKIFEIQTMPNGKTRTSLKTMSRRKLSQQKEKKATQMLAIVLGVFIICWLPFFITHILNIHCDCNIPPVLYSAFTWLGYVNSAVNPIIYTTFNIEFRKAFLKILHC
Summary of the method: (§1)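 Membranes from HEK293 cells stably expressing human D2R (20 µg protein) or D4R (30 µg protein). Buffer: EBSS with 0.2 mM sodium metabisulfite and 0.4 nM [3H]N-methylspiperone. Test compound at 11 half-log dilutions (100 µM–100 pM or 10 µM–10 pM) in 30% DMSO vehicle. Incubated 1 h at room temperature; nonspecific binding with 10 µM butaclamol.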

[9] = molecular target: D(3) dopamine receptor (Homo sapiens, UniProt P35462); experiment: Displacement of [3H]N-methylspiperone from human D3R expressed in HEK293 cell membranes incubated for 1 hr by radioligand binding assay
D(3) dopamine receptor, sequence (P35462 whole entry): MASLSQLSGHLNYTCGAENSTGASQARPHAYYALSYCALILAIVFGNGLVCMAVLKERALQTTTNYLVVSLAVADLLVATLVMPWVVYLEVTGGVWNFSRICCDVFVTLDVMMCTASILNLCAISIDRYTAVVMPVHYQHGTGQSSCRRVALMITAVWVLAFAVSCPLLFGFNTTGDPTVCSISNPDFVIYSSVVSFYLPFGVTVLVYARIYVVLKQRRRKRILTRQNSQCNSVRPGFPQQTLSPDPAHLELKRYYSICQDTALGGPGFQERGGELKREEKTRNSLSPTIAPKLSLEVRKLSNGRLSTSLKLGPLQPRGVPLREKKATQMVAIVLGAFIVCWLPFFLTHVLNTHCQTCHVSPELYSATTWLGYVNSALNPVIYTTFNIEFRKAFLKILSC

[10] = molecular target: Sigma non-opioid intracellular receptor 1 (Cavia porcellus, UniProt Q60492); experiment: Displacement of [3H](+)-pentazocine from sigma1 receptor in whole-guinea pig brain minus cerebellum homogenates incubated for 120 mins by radioligand binding assay
Sigma non-opioid intracellular receptor 1, sequence (Q60492 whole entry): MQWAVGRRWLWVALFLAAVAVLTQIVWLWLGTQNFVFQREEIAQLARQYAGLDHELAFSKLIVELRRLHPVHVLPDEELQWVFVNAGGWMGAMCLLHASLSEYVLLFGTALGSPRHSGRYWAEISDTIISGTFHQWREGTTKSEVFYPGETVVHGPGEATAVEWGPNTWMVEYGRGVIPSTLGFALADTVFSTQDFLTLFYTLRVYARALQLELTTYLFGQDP
Summary of the method: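 Guinea pig whole-brain (minus cerebellum) membranes, 8.0 mg OWW per tube, in 50 mM Tris-HCl pH 8.0 with 3 nM [3H](+)-pentazocine. Incubated 120 min at room temperature. Nonspecific binding defined by haloperidol. Stopped by GF/B filtration and scintillation counting. IC50 from nonlinear regression, converted to Ki. At least three independent experiments, each in triplicate.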

[11] = molecular target: T1, D(4) dopamine receptor (Homo sapiens, UniProt P21917); experiment: Displacement of [3H]N-methylspiperone from human D4R expressed in HEK293 cell membranes incubated for 1 hr by radioligand binding assay; summary of the method: as §1
T1 sequence (P21917 whole entry): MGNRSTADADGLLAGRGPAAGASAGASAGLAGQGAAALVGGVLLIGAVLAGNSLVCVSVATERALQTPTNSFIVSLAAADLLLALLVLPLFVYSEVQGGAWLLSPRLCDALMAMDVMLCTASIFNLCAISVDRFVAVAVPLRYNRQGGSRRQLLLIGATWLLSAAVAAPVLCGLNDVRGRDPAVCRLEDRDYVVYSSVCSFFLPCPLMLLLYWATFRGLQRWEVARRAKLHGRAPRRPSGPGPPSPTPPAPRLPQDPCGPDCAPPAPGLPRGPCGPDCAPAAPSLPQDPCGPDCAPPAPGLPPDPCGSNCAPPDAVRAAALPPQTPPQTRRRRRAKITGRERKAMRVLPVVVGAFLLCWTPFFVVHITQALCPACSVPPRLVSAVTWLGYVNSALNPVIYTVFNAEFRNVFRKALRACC

[12] = Induction of locomotor activity in C57BL/6J mouse assessed as increase in traveled distance every 10 mins at 10 to 30 mg/kg, ip; format: organism-based; details: in vivo

## CC(O)CN1CCN(C(=O)CSC(c2cccc(Cl)c2)c2cccc(Cl)c2)CC1 (configuration not stated)
[1]
  Ratio Ki: > 100
[2]
  Ki: > 50000 nM
[3]
  Ki: 915 nM
[4]
  Ratio Ki: > 100

## [O-][S+](CCN1CCN(Cc2ccc(F)cc2)CC1)C(c1ccc(F)cc1)c1ccc(F)cc1 (configuration not stated)
[5]
  Stability: Unstable
[6]
  Ki: 8520 nM
[1]
  Ratio Ki: > 100
[2]
  Ki: > 50000 nM
[3]
  Ki: 9.67 nM
[4]
  Ratio Ki: > 100

## CC(O)CN1CCN(CCSC(c2cccc(Cl)c2)c2cccc(Cl)c2)CC1 (configuration not stated)
[6]
  Ki: 10800 nM
[1]
  Ratio Ki: > 100
[2]
  Ki: 31300 nM
[3]
  Ki: 143 nM
[4]
  Ratio Ki: > 100

## CC(O)CN1CCN(CCSC(c2ccccc2)c2ccccc2)CC1 (configuration not stated)
[1]
  Ratio Ki: > 100
[4]
  Ratio Ki: > 100

## O=C(CSC(c1ccc(F)cc1)c1ccc(F)cc1)N1CCN(Cc2ccc(F)cc2)CC1
[6]
  Ki: 6210 nM
[1]
  Ratio Ki: > 100
[3]
  Ki: 53.7 nM
[4]
  Ratio Ki: > 100

## CC(O)CN1CCN(C(=O)C[S+]([O-])C(c2ccc(F)cc2)c2ccc(F)cc2)CC1 (configuration not stated)
[6]
  Ki: 32800 nM
[1]
  Ratio Ki: > 100
[3]
  Ki: 752 nM
[4]
  Ratio Ki: > 100

## Fc1ccc(C(SCCN2CCN(CCCc3ccccc3)CC2)c2ccc(F)cc2)cc1
[1]
  Ratio Ki: > 100
[4]
  Ratio Ki: > 100

## Fc1ccc(CN2CCN(CCSC(c3ccc(F)cc3)c3ccc(F)cc3)CC2)cc1
[6]
  Ki: 463 nM
[1]
  Ratio Ki: > 100
[2]
  Ki: 6850 nM
[3]
  Ki: 4.98 nM
[4]
  Ratio Ki: > 100

## O=C(C[S+]([O-])C(c1ccc(F)cc1)c1ccc(F)cc1)N1CCN(CCCc2ccccc2)CC1 (configuration not stated)
[5]
  Stability: Unstable
[6]
  Ki: 1320 nM
[1]
  Ratio Ki: > 100
[2]
  Ki: 12000 nM
[3]
  Ki: 37.6 nM
[4]
  Ratio Ki: > 100

## Fc1ccc(C(SCCN2CCN(Cc3ccccc3)CC2)c2ccc(F)cc2)cc1
[6]
  Ki: 949 nM
[1]
  Ratio Ki: > 100
[2]
  Ki: 8240 nM
[3]
  Ki: 7.4 nM
[4]
  Ratio Ki: > 100

## O=C(C[S+]([O-])C(c1ccc(F)cc1)c1ccc(F)cc1)N1CCN(Cc2ccc(Cl)cc2)CC1 (configuration not stated)
[6]
  Ki: 9460 nM
[1]
  Ratio Ki: > 100
[2]
  Ki: 63500 nM
[3]
  Ki: 56.3 nM
[4]
  Ratio Ki: > 100

## c1ccc(CCCN2CCN(CCSC(c3ccccc3)c3ccccc3)CC2)cc1
[1]
  Ratio Ki: > 100
[4]
  Ratio Ki: > 100

## CC(O)CN1CCN(C(=O)C[S+]([O-])C(c2cccc(Cl)c2)c2cccc(Cl)c2)CC1 (configuration not stated)
[1]
  Ratio Ki: > 100
[2]
  Ki: > 50000 nM
[3]
  Ki: 1380 nM
[4]
  Ratio Ki: > 100

## [O-][S+](CCN1CCN(Cc2ccccc2)CC1)C(c1ccc(F)cc1)c1ccc(F)cc1 (configuration not stated)
[6]
  Ki: 11200 nM
[1]
  Ratio Ki: > 100
[2]
  Ki: 45700 nM
[3]
  Ki: 27.2 nM
[4]
  Ratio Ki: > 100

## CCCN1CCN(C(=O)C[S+]([O-])C(c2ccc(F)cc2)c2ccc(F)cc2)CC1 (configuration not stated)
[6]
  Ki: 14500 nM
[1]
  Ratio Ki: > 100
[3]
  Ki: 279 nM
[4]
  Ratio Ki: > 100

## CC(O)CN1CCN(CC[S+]([O-])C(c2ccccc2)c2ccccc2)CC1 (configuration not stated)
[1]
  Ratio Ki: > 100
[4]
  Ratio Ki: > 100

## Fc1ccc(C(SCCN2CCN(Cc3ccc(C(F)(F)F)cc3)CC2)c2ccc(F)cc2)cc1
[6]
  Ki: 2020 nM
[1]
  Ratio Ki: > 100
[2]
  Ki: 15400 nM
[3]
  Ki: 26.6 nM
[4]
  Ratio Ki: > 100

## CCCN1CCN(C(=O)CSC(c2ccc(F)cc2)c2ccc(F)cc2)CC1
[6]
  Ki: 5970 nM
[1]
  Ratio Ki: > 100
[3]
  Ki: 277 nM
[4]
  Ratio Ki: > 100

## O=C(C[S+]([O-])C(c1ccc(F)cc1)c1ccc(F)cc1)N1CCN(Cc2ccc(F)cc2)CC1 (configuration not stated)
[5]
  Stability: Unstable
[6]
  Ki: 23600 nM
[1]
  Ratio Ki: > 100
[3]
  Ki: 74.3 nM
[4]
  Ratio Ki: > 100

## O=C(CSC(c1ccc(F)cc1)c1ccc(F)cc1)N1CCN(CCCc2ccccc2)CC1
[6]
  Ki: 3170 nM
[1]
  Ratio Ki: > 100
[2]
  Ki: 20200 nM
[3]
  Ki: 28.6 nM
[4]
  Ratio Ki: > 100

## Fc1ccc(C(SCCNCCCc2ccccc2)c2ccc(F)cc2)cc1
[7]
  Activity: Non-Toxic
[8]
  Ki: 228 nM
[9]
  Ki: 65.9 nM
[10]
  Ki: 159 nM
[11]
  Ki: 28.1 nM

## CC(O)CN1CCN(CC[S+]([O-])C(c2cccc(Cl)c2)c2cccc(Cl)c2)CC1 (configuration not stated)
[6]
  Ki: 58900 nM
[1]
  Ratio Ki: > 100
[2]
  Ki: > 50000 nM
[3]
  Ki: 403 nM
[4]
  Ratio Ki: > 100

## CCc1cc(Cl)c(OC)c(C(=O)NC[C@@H]2CCCN2CC)c1O [ETICLOPRIDE]
[8]
  Ki: 0.26 nM
[11]
  Ki: 70.4 nM

## [O-][S+](CCN1CCN(CC(O)Cc2ccccc2)CC1)C(c1ccccc1)c1ccccc1 (configuration not stated)
[5]
  Stability: Unstable
[1]
  Ratio Ki: > 100
[4]
  Ratio Ki: > 100

## Fc1ccc(C(SCCN2CCN(Cc3ccc(Cl)cc3)CC2)c2ccc(F)cc2)cc1
[6]
  Ki: 905 nM
[1]
  Ratio Ki: > 100
[2]
  Ki: 7410 nM
[3]
  Ki: 19.3 nM
[4]
  Ratio Ki: > 100

## NC(=O)C[S@@+]([O-])C(c1ccccc1)c1ccccc1 [ARMODAFINIL]
[7]
  Activity: Toxic
[8]
  Ki: > 100000 nM
[12]
  Activity: Dose-dependent effect
[9]
  Ki: 39000 nM
[10]
  Ki: > 100000 nM
[11]
  Ki: > 100000 nM

## O=C(CSC(c1ccc(F)cc1)c1ccc(F)cc1)N1CCN(Cc2ccc(Cl)cc2)CC1
[6]
  Ki: 2200 nM
[1]
  Ratio Ki: > 100
[3]
  Ki: 58.7 nM
[4]
  Ratio Ki: > 100

## [O-][S+](CCN1CCN(Cc2ccc(Cl)cc2)CC1)C(c1ccc(F)cc1)c1ccc(F)cc1 (configuration not stated)
[5]
  Stability: Unstable
[6]
  Ki: 4940 nM
[1]
  Ratio Ki: > 100
[2]
  Ki: > 50000 nM
[3]
  Ki: 7.62 nM
[4]
  Ratio Ki: > 100

## CCCCN1C2CCC1CC(OC(c1ccc(F)cc1)c1ccc(F)cc1)C2 (configuration not stated)
[8]
  Ki: 68.1 nM
[2]
  Ki: 1670 nM
[3]
  Ki: 10.5 nM
[9]
  Ki: 34.4 nM
[10]
  Ki: 2.4 nM
[11]
  Ki: 583 nM

## [O-][S+](CCN1CCN(Cc2ccc(C(F)(F)F)cc2)CC1)C(c1ccc(F)cc1)c1ccc(F)cc1 (configuration not stated)
[5]
  Stability: Unstable
[6]
  Ki: 6800 nM
[1]
  Ratio Ki: > 100
[2]
  Ki: > 50000 nM
[3]
  Ki: 39.4 nM
[4]
  Ratio Ki: > 100

## OC(Cc1ccccc1)CN1CCN(CCSC(c2ccc(F)cc2)c2ccc(F)cc2)CC1 (configuration not stated)
[1]
  Ratio Ki: > 100
[4]
  Ratio Ki: > 100

## CC(O)CN1CCN(C(=O)CSC(c2ccc(F)cc2)c2ccc(F)cc2)CC1 (configuration not stated)
[5]
  Stability: Unstable
[6]
  Ki: 11400 nM
[1]
  Ratio Ki: > 100
[3]
  Ki: 214 nM
[4]
  Ratio Ki: > 100

## [O-][S+](CCN1CCN(CCCc2ccccc2)CC1)C(c1ccccc1)c1ccccc1 (configuration not stated)
[6]
  Ki: 7360 nM
[1]
  Ratio Ki: > 100
[4]
  Ratio Ki: > 100
